The subject of the data set is MS2 coat protein. The data set can be described thus: apparent Kd, MS2 coat protein; higher = weaker binding; RNA-MaP array; FMN 200 µM where present. The procedure, abridged:
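In 100 mM Tris-HCl pH 7.5, 80 mM KCl, 4 mM MgCl2, BSA, DTT, yeast tRNA and Tween-20, SNAP-549-labelled MS2 coat protein was titrated from 0.7 or 1.5 nM, doubling to 3 µM, over designs transcribed by stalled E. coli RNA polymerase on Illumina sequencing-chip clusters. This was done first without ligand, then with ligand held constant. After green signal was normalised to red-channel RNA signal and control-cluster median Fmax, the apparent Kd was taken as the median of filtered per-cluster binding-curve fits.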

Setting [1] is: designed as: OFF switch for flavin mononucleotide, no ligand.
Where [2] appears, read: ligand present: flavin mononucleotide, designed as: OFF switch for flavin mononucleotide.
The mark [3] stands for this setting: designed as: ON switch for flavin mononucleotide, no ligand.
Setting [4] is: ligand present: flavin mononucleotide, designed as: ON switch for flavin mononucleotide.

A word on the apparent Kd: it is a dissociation constant that holds for the conditions of the assay. In the case of “AAGUUUAACGAAGGAUAUGGUUACAUGAGGAUCACCCAUGUAUUUUUUGUGAUCUUGAAAUAGUUCCAGAAGGUCGUAUACAUA”, the “apparent Kd” value is, setting by setting: under setting [1], 138 nM; under setting [2], 359 nM.

On to “GUAGCAUACCGAGGAUAUUCAUAUAAUAAGUAAACAUGAGGAUCACCCAUGUAGCGAGAGCCUUGGGAGAAGGCGGAAUGCUAC”, for which the “apparent Kd” value is, setting by setting: under setting [3], 337 nM; under setting [4], 58.1 nM.

“GGACGUCACAUUAACAUGAGGAUCACCCAUGUCAAAAGACAUGAGGAUAUGGAUAAUAAUAUAAACCAGAAGGCAUGGACGUCC”: the “apparent Kd” value under setting [3] was determined as 526 nM and the “apparent Kd” value under setting [4] amounted to 29.2 nM.

In the case of “GAAGGGCCUCGAGGAUAUCGCUGCGGUCGUUUGACAUGAGGAUCACCCAUGUGAGAAGGCGAGGCUACUAACCAUGCCCGUUAU”, the “apparent Kd” value under setting [1] was 31.3 nM and the “apparent Kd” value under setting [2] stood at 148 nM.

As to “GUCAAGUGAGGAUAUGAUUGUACGGCAGACUAGCGUCUGCAUCAGAAGGCACAUGAGGAUCACCCAUGUUUGUC”, the “apparent Kd” value is, setting by setting: under setting [1], 19.1 nM; under setting [2], 16.9 nM.

As to “CUUCGACAUGAGGAUCACCCAUGUCAGGAUAUUGUGUAUCGGGUUUUUUACGGUAAGGCAAGAAGGGAUGUGUG”, the “apparent Kd” value under setting [1] was 33 nM and the “apparent Kd” value under setting [2] was 30.2 nM.

For the sequence “CUAUUGGCAGGAUAUGCUUUUUUAGACAUGAGGAUCACCCAUGUGAUGAAUUUUGGGUUUGCAGAAGGGCCUGAGU”, the “apparent Kd” value under setting [1] amounted to 67.1 nM and the “apparent Kd” value under setting [2] is 100 nM.

As for “AAGAAGUGAGGAUAUGCUGACAAUAUGAAGACUUGAGGUAUGCAGAAGGCACAUGAGGAUCACCCAUGUAAGAA”, the “apparent Kd” value under setting [1] turned out to be 30 nM and the “apparent Kd” value under setting [2] was determined as 29.7 nM.

With “GUCAUGGUAACAGGAUAUCGUUGAUAAAAGUUAUACAUGAGGAUCACCCAUGUCCGCACUAAGGGCGAGAAGGGUUAUUAUCAC”, the “apparent Kd” value reads like this: under setting [3], 501 nM; under setting [4], 382 nM.

As for “UCAAGUAUGUAGGAUAUCGAUGUCUGCGGACAUCGAGAAGGACGUACAUGAGGAUCACCCAUGUAACUUGCAUG”, the “apparent Kd” value was found to be 107 nM under setting [1] and 79.4 nM under setting [2].

With “AUAACGUCAGGAUAUUUCCAGAGGGUCAUAGGACCCAUUGGAAAGAAGGGACAUGAGGAUCACCCAUGUCGGUG”, the “apparent Kd” value is, setting by setting: under setting [1], 136 nM; under setting [2], 391 nM.

Regarding “UAAUGUAUAUAGGAUAUCUAGCUGGAUACAGCUAGAGAAGGAUGUACAUGAGGAUCACCCAUGUAAAUCUCAAU”, the “apparent Kd” value reads like this: under setting [1], 18.3 nM; under setting [2], 31.2 nM.

For “GCUGCGUAUGCAGGAUAUACAUGAGGAUCACCCAUGUAACUCGAACUCUAAGCGGGUGCGCGCAUGUAGAAGGGCAGGCGAGCC”, the “apparent Kd” value was determined as 35.5 nM under setting [1] and 51.2 nM under setting [2].

With “AUCAGAUCUCGACUGUCCAACAUGAGGAUCACCCAUGUCAGAAGAAGGGACUAUUAACUAAUCUGUCAGGAUAUUUUGACGCGG”, the “apparent Kd” value by setting is: under setting [1], 10.6 nM; under setting [2], 49.7 nM.

Turning to “GUAGAGUAGUGAGGAUAUACGAGAUCGAUAGAUCGGCGAUCCAUUUAUACAUGAGGAUCACCCAUGUAGAAGGCACUUCUCUAC”, the “apparent Kd” value by setting is: under setting [1], 6.26 nM; under setting [2], 62.8 nM.

As to “UCAUAACAUGAGGAUCACCCAUGUGAGGAUAUGAUACUAUGUACUUCGGUACAUAGUAUCAGAAGGCACAUACU”, the “apparent Kd” value under setting [1] is 85 nM and the “apparent Kd” value under setting [2] amounted to 316 nM.

Regarding “UUUAACGUAGCAGGAUAUUGACGACUUGGGACAUGAGGAUCACCCAUGUUGCAAGAAGGGCUUAGUCAAGACACGAGCGGUGUU”, the “apparent Kd” value under setting [1] came to 6.54 nM and the “apparent Kd” value under setting [2] was 8.15 nM.

In the case of “CAUUAAUUCAUUAUAGUAAUUAUACAGGAUAUGUUACAUGAGGAUCACCCAUGUAUUCAUGGUAAACAGAAGGGUAAUACAAGA”, the “apparent Kd” value is, setting by setting: under setting [1], 13.8 nM; under setting [2], 16.3 nM.

As for “UUUUUUUGCUGAGGAUAUAGCGCGCGUUUUGCGCUAGAAGGCAGACAUGUGGUUCACCCAUGUACAUGAGGAUCACCCAUGUUA”, the “apparent Kd” value was found to be 552 nM under setting [3] and 301 nM under setting [4].

As to “AGAUCACAUGAGGAUCACCCAUGUCAGGAUAUGAUACUAUGUACUUCGGUACAUAGUAUCAGAAGGGACUUAAA”, the “apparent Kd” value is, setting by setting: under setting [1], 101 nM; under setting [2], 283 nM.

Consider “GCCUCACAUGAGGAUCACCCAUGUCAGGAUAUAGGAGGCGGUAGAAAUCCUACCGCCGCUAGAAGGGACUGGCA”, for which the “apparent Kd” value is, setting by setting: under setting [1], 42.8 nM; under setting [2], 90.7 nM.

For “AUUAUUGACGAAGGAUAUGGAUACAUGAGGAUCACCCAUGUAUAUUUUGUGAUCAUAUUUAUGAUCCAGAAGGUCGUUGUUUAU”, the “apparent Kd” value under setting [1] was determined as 37.3 nM and the “apparent Kd” value under setting [2] was 113 nM.

With “AUACUUAAUGAAGGAUAUCUUAGCAUAAACCUGAGAGAAGGUCAUUAUUACAUGAGGAUCACCCAUGUUGUGGUUAAUGGGUAA”, the “apparent Kd” value is 264 nM under setting [1] and 327 nM under setting [2].

Regarding “UCACGGCAUGUAGGAUAUGCAUAGCAUUGCUAUGCAGAAGGACAUGAGGAUCACCCAUGUAUGUAUUCCAUACUAUUCCCGUGU”, the “apparent Kd” value is 7.42 nM under setting [1] and 14.8 nM under setting [2].

Take “CUCGUGUGAGGAUAUGCGGGCGGGCGCGUUUGUGUUUGUUUGUAGAAGGUACAUGAGGAUCACCCAUGUGCUGG”: the “apparent Kd” value is, setting by setting: under setting [1], 24 nM; under setting [2], 80.9 nM.

“GUAGCUAUCGGAGGAUAUUCAUACCGGAAACGGACAUGAGGAUCACCCAUGUGGAGAAAGCCUUAGGAGAAGGCCGAUAGCUAC”: the “apparent Kd” value was 33 nM under setting [3] and 8.9 nM under setting [4].

For the sequence “AGAAACUACGAGAAGGACAUGAAAAGUGCCGCAAACAUGAGGAUCACCCAUGUAGGAUAUCGUAGUUUCAGGAUCGUGAGAUCA”, the “apparent Kd” value came out at 15.8 nM under setting [1] and 108 nM under setting [2].

Take “AAAAAACAUGAGGAUCACCCAUGUCAGGAUAUCGUUGAAAAAAAAAAAAAAAAAAAAGCGAGAAGGGACACGAA”: the “apparent Kd” value came to 72.6 nM under setting [1] and 68.2 nM under setting [2].

For “AGAAACUACGAGAAGGACAUGUGGUCCAAAAUAAACAUGAGGAUCACCCAUGUAGGAUAUCGUAGUUUCAGGAUCGUGAGAUCA”, the “apparent Kd” value is, setting by setting: under setting [1], 260 nM; under setting [2], 12.3 nM.

With “AGUAUGCGGCAGGAUAUCCAUCCGCGGUGUGGUGGAGAAGGGCUGACAUGAGGAUCACCCAUGUGCGUCCUGUA”, the “apparent Kd” value reads like this: under setting [1], 23.6 nM; under setting [2], 37.9 nM.

Consider “AUGCUUCACACAGGAUAUACAUGAGGAUCACCCAUGUGUCCACCGUAGCUGACACGAGCUACGCUGUAGAAGGGUGUGAAGCAU”, for which the “apparent Kd” value under setting [1] was 19.3 nM and the “apparent Kd” value under setting [2] was 52.8 nM.

Consider “ACACAUGAGGAUCACCCAUGUACGCGCUGACAGGAGGUCUCACAGGAUAUAUGUGGUGAUGCUACAUAGAAGGGUGAUACCGCG”, for which the “apparent Kd” value runs as follows: under setting [3], 233 nM; under setting [4], 49.5 nM.

“UUACAUACAAAGGUACAUGAGGAUCACCCAUGUUUGUUGGGAAGAAGGGUAACAGUACUACACAUAUAGGAUAUUUCACAAAUA”: the “apparent Kd” value is, setting by setting: under setting [3], 52.4 nM; under setting [4], 40 nM.

Take “GUCAGCUCGUGAGGAUAUACAACACUGCUUCGGCAGUGUAUUAACAUCACAUGAGGAUCACCCAUGUAGAAGGCACGAGCUGAU”: the “apparent Kd” value is, setting by setting: under setting [1], 4.99 nM; under setting [2], 7.45 nM.

In the case of “UUACUCAUGUAAGGAUAUGUAGCCGUUUCGGCUGCAGAAGGUACUAUAAUACAUGAGGAUCACCCAUGUCUAUAAAAUAAAGAC”, the “apparent Kd” value came to 34.6 nM under setting [3] and 25.6 nM under setting [4].

Turning to “GUUUCACAUGAGGAUCACCCAUGUGAGGAUAUAGAUUUGUUAACCGUAGUUAAUAGAUCUAGAAGGCGCGUGAU”, the “apparent Kd” value was 60.7 nM under setting [1] and 66.1 nM under setting [2].

As for “GGUACCUUUACAGGAUAUGCUAGCCUUUGGUUAGCAGAAGGGUGAUACAUGAGGAUCACCCAUGUGGUGCCAGGGCGUGAGCCC”, the “apparent Kd” value reads like this: under setting [3], 79.2 nM; under setting [4], 447 nM.

As to “CAUUCAUGUCUAGGAUAUGAGUGACAAGCGCGAAGUUUUUUCGCCGCUAGCUCAGAAGGAGACAUGAGGAUCACCCAUGUAAGG”, the “apparent Kd” value by setting is: under setting [1], 24.1 nM; under setting [2], 9.96 nM.

Take “UCCGUGGCAUCUCGCGCAUGUCUACAUGAGGAUCACCCAUGUCAGGAUAUACGGAAUGUCGUUCCGUAGAAGGGACAAGGGCUG”: the “apparent Kd” value came out at 243 nM under setting [1] and 116 nM under setting [2].

“GUCAGCUCGUGAGGAUAUACAUGUGCUGGAUACAGCACUAAUUAAAUCACAUGAGGAUCACCCAUGUAGAAGGCACGAGCUGAU”: the “apparent Kd” value is 16.7 nM under setting [1] and 24.8 nM under setting [2].

Regarding “GGUCGUCACAUCUACAUGAGGAUCACCCAUGUCAAAAGACAUGAGGAUAUGCAUCCUAAUUGGAUGCAGAAGGCAUGGACGACC”, the “apparent Kd” value was 1280 nM under setting [3] and 66.8 nM under setting [4].

Regarding “ACACGGUAUGUAGGAUAUGCAUAGCAUUGCUAUGCAGAAGGACAUGAGGAUCACCCAUGUAUGUAUUCCAUACUAAUCCCGUGC”, the “apparent Kd” value by setting is: under setting [1], 6.03 nM; under setting [2], 6 nM.

For the sequence “UCAUCGGCAGGAUAUACGAAAGGAGAACUUCUGCGCAAGAUACAUGAGGAUCACCCAUGUAGAAGGGUCGUAUG”, the “apparent Kd” value reads like this: under setting [1], 27.8 nM; under setting [2], 88.7 nM.

For the sequence “GGACGUCACAUUAACAUGAGGAUCACCCAUGUCAAAAGACAUGAGGAUAUGGAUGCGAAACGCAUCCAGAAGGCAUGGACGUCC”, the “apparent Kd” value is, setting by setting: under setting [3], 629 nM; under setting [4], 41.1 nM.

Regarding “GUCAGCUCGUGAGGAUAUACAUCACUGCGAAAGCAGUGUAUUAAGAUCACAUGAGGAUCACCCAUGUAGAAGGCACGAGCUGAU”, the “apparent Kd” value worked out at 43.7 nM under setting [1] and 626 nM under setting [2].

Take “ACCGGGUGUCACGUAUUACCGACAUGAGGAUCACCCAUGUAGGAGGAUAUGCAGACCGACAUAAAGCAGAAGGCCUACGUUUUC”: the “apparent Kd” value runs as follows: under setting [1], 6.72 nM; under setting [2], 35.8 nM.

In the case of “AUUUUGUCAGGAUAUGAGUAGUAGGACGAAAGUGUUAUUAUUUAGAAGGGACAUGAGGAUCACCCAUGUUUUCC”, the “apparent Kd” value worked out at 12.7 nM under setting [1] and 16.7 nM under setting [2].

Take “GUGCCUUGGGAGAAGGAUAAUAAUAAAUAAAUAAUAGGAUAUUCAUACCGGAAACGGACAUGAGGAUCACCCAUGUGGCACAAA”: the “apparent Kd” value under setting [3] turned out to be 413 nM and the “apparent Kd” value under setting [4] stood at 125 nM.
